Measurements as given in ChEMBL document CHEMBL1152769, “Exploiting the pyrazolo[3,4-d]pyrimidin-4-one ring system as a useful template to obtain potent adenosine deaminase inhibitors” (J Med Chem, 2009).
Calls of active or inactive are those of the source. The rule behind the calls is not given here.

Columns and labels:
[1] = test system: Rattus norvegicus; test: Toxicity in Sprague-Dawley rat assessed as variation in body weight at 5 to 45 umol/kg, ip for 7days; format: organism-based; conditions: in vivo, 168 h
[2] = test system: Rattus norvegicus; test: Antiinflammatory activity in DNBS-induced Sprague-Dawley rat colitis model assessed as DNBS-induced macroscopic damage in colon at 15 umol/kg, ip for 7 days administered 1 day before colitis induction; format: functional
In short: (§1)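 DNBS colitis was induced in male Sprague-Dawley rats (250-300 g): 15 mg in 0.25 mL 50% ethanol given intrarectally. Dosing was ip for 7 days, beginning 1 day before DNBS; n=6 per group; vehicle controls. Six days after DNBS, the whole colon was scored for macroscopic damage by two observers blinded to treatment.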

[3] = test system: Rattus norvegicus; test: Antiinflammatory activity in DNBS-induced Sprague-Dawley rat colitis model assessed as reduction in DNBS-induced increase in colonic tissue malondialdehyde level at 5 to 45 umol/kg, ip for 7 days administered 1 day before colitis induction; format: functional, organism-based
In short: (§2)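 Rats (male Sprague-Dawley) received intrarectal DNBS (15 mg in 50% ethanol), with ip dosing for 7 days from 1 day before; n=6 per group. Colon was taken at day 6, homogenized in cold 20 mmol/L Tris-HCl, pH 7.4, and spun 1500g for 10 min at 4 °C. MDA was measured by colorimetric kit and expressed as µmol per mg tissue.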

[4] = test system: Rattus norvegicus; test: Antiinflammatory activity in ip dosed Sprague-Dawley rat colitis model assessed as reduction in DNBS-induced macroscopic damage in colon administered for 7 days 1 day before colitis induction; format: functional, organism-based; in short: as §1
[5] = test system: Rattus norvegicus; test: Toxicity in Sprague-Dawley rat assessed as mortality at 5 to 45 umol/kg, ip for 7days; format: organism-based; conditions: in vivo, 168 h
[6] = test system: Rattus norvegicus; test: Antiinflammatory activity in DNBS-induced Sprague-Dawley rat colitis model assessed as reduction in DNBS-induced increase in colonic tissue malondialdehyde level at 0.25 umol/kg, ip for 7 days administered 1 day before colitis induction; format: functional, organism-based; in short: as §2
[7] = test system: Rattus norvegicus; test: Antiinflammatory activity in DNBS-induced Sprague-Dawley rat colitis model assessed as DNBS-induced macroscopic damage in colon at 5 umol/kg, ip for 7 days administered 1 day before colitis induction; format: functional; in short: as §1
[8] = test system: Rattus norvegicus; test: Antiinflammatory activity in ip dosed Sprague-Dawley rat colitis model assessed as reduction in DNBS-induced increase in spleen weight administered for 7 days 1 day before colitis induction; format: functional, organism-based
In short: (§3)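 Colitis was induced in male Sprague-Dawley rats (250-300 g) by intrarectal DNBS, 15 mg in 0.25 mL 50% ethanol, under isoflurane. Drug was given ip daily for 7 days from 1 day before induction; six rats per group; vehicle controls. Spleen was weighed at assessment 6 days after DNBS and expressed as % increase, as an index of systemic inflammation.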

[9] = Inhibition of bovine spleen adenosine deaminase type 9 by spectrophotometry; set-up: species or system Bos taurus
In short: (§4)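 Bovine spleen ADA type IX (0.3 nM) with 50 µM adenosine in 50 mM potassium phosphate, pH 7.2, at 30 °C. Deamination read as the A262 change over 2 min, against a substrate-free blank. DMSO ≤4% final. Screened at 10^-5 M; actives retested at 10-5 to 10-11 M in triplicate. IC50 taken by linear regression of log concentration-response, then converted to Ki by Cheng-Prusoff.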

[10] = test system: Rattus norvegicus; test: Antiinflammatory activity in ip dosed Sprague-Dawley rat colitis model assessed as reduction in DNBS-induced increase in colonic tissue malondialdehyde level administered for 7 days 1 day before colitis induction; format: functional, organism-based; in short: as §2
[11] = test system: Rattus norvegicus; test: Toxicity in Sprague-Dawley rat assessed as behavioral changes at 5 to 45 umol/kg, ip for 7days; format: organism-based; conditions: in vivo, 168 h
[12] = test system: Rattus norvegicus; test: Antiinflammatory activity in DNBS-induced Sprague-Dawley rat colitis model assessed as body weight loss at 15 umol/kg, ip for 7 days administered 1 day before colitis induction; format: functional
In short: (§5)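 Male Sprague-Dawley rats (250-300 g) under brief isoflurane received 15 mg DNBS in 0.25 mL 50% ethanol intrarectally, 8 cm proximal to anus. Drug was given ip for 7 days starting 1 day before DNBS; controls received vehicle; n=6 per group. Body weight was recorded daily from the start of dosing, and the change was taken at day 6 after DNBS.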

[13] = test system: Rattus norvegicus; test: Antiinflammatory activity in ip dosed Sprague-Dawley rat colitis model assessed as reduction in DNBS-induced decrease in body weight administered for 7 days 1 day before colitis induction; format: functional, organism-based; in short: as §5
[14] = test system: Rattus norvegicus; test: Antiinflammatory activity in DNBS-induced Sprague-Dawley rat colitis model assessed as DNBS-induced increase in spleen weight at 15 umol/kg, ip for 7 days administered 1 day before colitis induction; format: functional; in short: as §3
[15] = test system: Rattus norvegicus; test: Antiinflammatory activity in DNBS-induced Sprague-Dawley rat colitis model assessed as DNBS-induced macroscopic damage in colon at 45 umol/kg, ip for 7 days administered 1 day before colitis induction; format: functional; in short: as §1
[16] = test system: Rattus norvegicus; test: Antiinflammatory activity in ip dosed Sprague-Dawley rat colitis model assessed as reduction in DNBS-induced increase in colonic tissue TNFalpha level administered for 7 days 1 day before colitis induction; format: functional, organism-based
In short: (§6)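 In male Sprague-Dawley rats with intrarectal DNBS colitis (15 mg in 50% ethanol), dosing was ip for 7 days from 1 day before induction; six per group. Colon samples from day 6 were stored at -80 °C, homogenized at 4 °C in PBS, pH 7.2 (0.3 mL/100 mg), and centrifuged at 13400g for 20 min. TNF-α was measured by ELISA and expressed as pg/mg tissue.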

[17] = test system: Rattus norvegicus; test: Antiinflammatory activity in DNBS-induced Sprague-Dawley rat colitis model assessed as DNBS-induced increase in colonic tissue TNFalpha level at 45 umol/kg, ip for 7 days administered 1 day before colitis induction; format: functional; in short: as §6
[18] = test system: Rattus norvegicus; test: Antiinflammatory activity in DNBS-induced Sprague-Dawley rat colitis model assessed as DNBS-induced increase in spleen weight at 5 umol/kg, ip for 7 days administered 1 day before colitis induction; format: functional; in short: as §3
[19] = test system: Rattus norvegicus; test: Antiinflammatory activity in DNBS-induced Sprague-Dawley rat colitis model assessed as body weight loss at 5 umol/kg, ip for 7 days administered 1 day before colitis induction; format: functional; in short: as §5
[20] = test system: Rattus norvegicus; test: Antiinflammatory activity in DNBS-induced Sprague-Dawley rat colitis model assessed as body weight gain at 45 umol/kg, ip for 7 days administered 1 day before colitis induction; format: functional; in short: as §5
[21] = test system: Rattus norvegicus; test: Antiinflammatory activity in DNBS-induced Sprague-Dawley rat colitis model assessed as DNBS-induced increase in spleen weight at 45 umol/kg, ip for 7 days administered 1 day before colitis induction; format: functional; in short: as §3
[22] = test system: Rattus norvegicus; test: Toxicity in Sprague-Dawley rat assessed as variation in food intake at 5 to 45 umol/kg, ip for 7days; format: organism-based; conditions: in vivo, 168 h
[23] = species: Bos taurus; test: Inhibition of bovine spleen adenosine deaminase type 9 at <= 10 uM by spectrophotometry; in short: as §4
[24] = test system: Rattus norvegicus; test: Antiinflammatory activity in DNBS-induced Sprague-Dawley rat colitis model assessed as reduction in DNBS-induced increase in colonic tissue TNFalpha level at 0.25 umol/kg, ip for 7 days administered 1 day before colitis induction; format: functional, organism-based; in short: as §6
[25] = test system: Rattus norvegicus; test: Antiinflammatory activity in DNBS-induced Sprague-Dawley rat colitis model assessed as reduction in DNBS-induced macroscopic damage in colon at 0.25 umol/kg, ip for 7 days administered 1 day before colitis induction; format: functional, organism-based; in short: as §1
[26] = test system: Rattus norvegicus; test: Antiinflammatory activity in DNBS-induced Sprague-Dawley rat colitis model assessed as reduction in DNBS-induced increase in spleen weight at 0.25 umol/kg, ip for 7 days administered 1 day before colitis induction; format: functional, organism-based; in short: as §3

With `O=C(Nc1ccc(Cn2cc3c(=O)[nH]cnc3n2)cc1)Nc1ccc(C(F)(F)F)cc1` as the compound, how does the Activity [1] read?
The Activity was “Non-toxic”.

And the Activity [2]?
The Activity was 5.6.

And the Activity [3]?
Its Activity is “Active”.

And the Activity [4]?
Its Activity is “Dose-dependent effect”.

And the Activity [5]?
Its Activity is “Non-toxic”.

And the Activity [6]?
The Activity was “Active”.

And the Activity [7]?
Its Activity is 6.9.

What about the Activity [8] of the same compound?
Its Activity is “Dose-dependent effect”.

What about the Ki [9] of the same compound?
Its Ki is 0.16 nM.

What about the Activity [10] of the same compound?
Its Activity is “Dose-dependent effect”.

What about the Activity [11] of the same compound?
Its Activity is “Non-toxic”.

And the Activity [12]?
The Activity was 10.4 g.

What about the Activity [13] of the same compound?
Its Activity is “Dose-dependent effect”.

What about the Activity [14] of the same compound?
The Activity was 18.9%.

What about the Activity [15] of the same compound?
Its Activity is 4.3.

What about the Activity [16] of the same compound?
Its Activity is “Dose-dependent effect”.

And the Activity [17]?
The Activity was 5.8 pg/mg.

What about the Activity [18] of the same compound?
The Activity was 23.8%.

What about the Activity [19] of the same compound?
The Activity was 16.5 g.

And the Activity [20]?
Its Activity is 2.3 g.

What about the Activity [21] of the same compound?
Its Activity is 10.1%.

What about the Activity [22] of the same compound?
The Activity was “Non-toxic”.

Which Ki [9] does the source give for `O=C(Nc1ccc(Cn2cc3c(=O)[nH]cnc3n2)cc1)c1ccccc1` here?
The Ki was 12.7 nM.

With `O=C(NCc1ccccc1)Nc1ccc(Cn2cc3c(=O)[nH]cnc3n2)cc1` as the compound, how does the Ki [9] read?
The Ki was 85.7 nM.

For `COc1ccc(C(=O)Nc2ccc(Cn3cc4c(=O)[nH]cnc4n3)cc2)cc1`, which Ki [9] is on record?
The Ki was 15.6 nM.

With `O=C(Nc1ccccc1)Nc1ccc(Cn2cc3c(=O)[nH]cnc3n2)cc1` as the compound, how does the Ki [9] read?
Its Ki is 2.42 nM.

Which Ki [9] does the source give for `O=C(Nc1ccc(Cc2ccccc2)cc1)Nc1ccc(Cn2cc3c(=O)[nH]cnc3n2)cc1` here?
Its Ki is 186 nM.

With `O=C(Nc1ccc(Cn2cc3c(=O)[nH]cnc3n2)cc1)c1ccc(C(F)(F)F)cc1` as the compound, how does the Ki [9] read?
Its Ki is 0.51 nM.

With `CCCCCC[C@H]([C@H](C)O)n1cnc2c(N)ncnc21` [(+)-EHNA] as the compound, how does the Ki [9] read?
The Ki was 1.14 nM.

For `CCCCCCCCCCCn1cc2c(=O)[nH]cnc2n1`, which Activity [23] is on record?
The Activity was “inactive”.

Which Ki [9] does the source give for `O=C(Nc1ccc(Cn2cc3c(=O)[nH]cnc3n2)cc1)Nc1ccc(OCc2ccccc2)cc1` here?
The Ki was 108 nM.

With `O=C(Cc1ccccc1)Nc1ccc(Cn2cc3c(=O)[nH]cnc3n2)cc1` as the compound, how does the Ki [9] read?
Its Ki is 47.9 nM.

For `COc1ccc(NC(=O)Nc2ccc(Cn3cc4c(=O)[nH]cnc4n3)cc2)cc1`, which Ki [9] is on record?
The Ki was 28.3 nM.

For `O=C(Nc1ccc(Cn2cc3c(=O)[nH]cnc3n2)cc1)c1ccc(F)cc1`, which Ki [9] is on record?
The Ki was 0.96 nM.

For `CCCCCCCCCCn1cc2c(=O)[nH]cnc2n1`, which Activity [23] is on record?
The Activity was “inactive”.

For `CN(C)c1ccc(NC(=O)Nc2ccc(Cn3cc4c(=O)[nH]cnc4n3)cc2)cc1`, which Ki [9] is on record?
The Ki was 2.01 nM.

Which Activity [23] does the source give for `CCCCCCCCCn1cc2c(=O)[nH]cnc2n1` here?
Its Activity is “inactive”.

For `C[C@@H]1C[C@H]2[C@@H]3CCC4=CC(=O)C=C[C@]4(C)[C@@]3(F)[C@@H](O)C[C@]2(C)[C@@]1(O)C(=O)CO`, which Activity [24] is on record?
The Activity was “Active”.

And the Activity [3]?
Its Activity is “Active”.

And the Activity [6]?
The Activity was “Active”.

What about the Activity [25] of the same compound?
Its Activity is “Active”.

And the Activity [26]?
The Activity was “Active”.

For `O=C(Nc1ccc(F)cc1)Nc1ccc(Cn2cc3c(=O)[nH]cnc3n2)cc1`, which Ki [9] is on record?
Its Ki is 1.15 nM.
